Test results taken from ChEMBL document CHEMBL4038284, “Synthesis of novel quinoline-based 4,5-dihydro-1H-pyrazoles as potential anticancer, antifungal, antibacterial and antiprotozoal agents” (Eur J Med Chem, 2017).
Values after ≈ are worked out from the molar mass of the structure shown.

Tests used:
Klebsiella pneumoniae [1] = assay: Antibacterial activity against ESBL positive Klebsiella pneumoniae ATCC 700603 after 24 hrs by resazurin dye based microdilution assay; format: functional; conditions: Klebsiella pneumoniae, 700603, 24 h
Method in brief: (§1)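 MIC taken as the lowest concentration giving visible inhibition and/or by resazurin (1 mg/mL). Gentamicin was the control. Run in duplicate, repeated at least three times.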

Leishmania panamensis = assay: Antileshmanial activity against EpiR/GFP fused Leishmania panamensis MHOM/CO/87/UA140 intracellular amastigotes infected in human […] cells after 72 hrs by flow cytometric method; format: functional, cell-based; conditions: MHOM/CO/87/UA140, 72 h
Method in brief: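 PMA-treated U-937 cells (3 × 10^5 cells/mL) infected with stationary-phase GFP L. panamensis promastigotes (15:1), 3 h at 34 °C, then washed. After 24 h, compounds added at 50, 12.5, 3.125 and 0.78 µg/mL for 72 h at 37 °C. EC50 by Probit; triplicate, two experiments.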

Candida albicans [2] = assay: Growth inhibition of Candida albicans ATCC 10231 at 7.8 ug/ml incubated for 48 hrs under dark condition by broth microdilution method relative to control; format: functional; conditions: ATCC 10231, 48 h, read-out: GI
Method in brief: (§2)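 CLSI M27-A3 broth microdilution in RPMI-1640, DMSO ≤1%. Inoculum 1-5 × 10^3 CFU/mL. Incubated 48 h at 30 °C, dark. % inhibition = 100 − (OD405 test − sterility control)/(OD405 growth control − sterility control), with growth and sterility control wells. Triplicate.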

Staphylococcus aureus [3] = assay: Antibacterial activity against methicillin-sensitive Staphylococcus aureus ATCC 25923 after 24 hrs by resazurin dye based microdilution assay; format: functional; conditions: ATCC 25923, 24 h; method in brief: as §1
Cryptococcus neoformans [4] = assay: Growth inhibition of Cryptococcus neoformans ATCC 32264 at 15.62 ug/ml incubated for 48 hrs under dark condition by broth microdilution method relative to control; format: functional; conditions: ATCC 32264, 48 h, read-out: GI; method in brief: as §2
Candida albicans [5] = assay: Growth inhibition of Candida albicans ATCC 10231 at 250 ug/ml incubated for 48 hrs under dark condition by broth microdilution method relative to control; format: functional; conditions: ATCC 10231, 48 h, read-out: GI; method in brief: as §2
Pseudomonas aeruginosa = assay: Antibacterial activity against Pseudomonas aeruginosa ATCC 27853 after 24 hrs by resazurin dye based microdilution assay; format: functional; conditions: ATCC 27853, 24 h; method in brief: as §1
Candida albicans [6] = assay: Growth inhibition of Candida albicans ATCC 10231 at 31.25 ug/ml incubated for 48 hrs under dark condition by broth microdilution method relative to control; format: functional; conditions: ATCC 10231, 48 h, read-out: GI; method in brief: as §2
Neisseria gonorrhoeae = assay: Antibacterial activity against beta lactamase positive Neisseria gonorrhoeae ATCC 31426 by oxidase test; format: functional
Method in brief: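 Agar dilution MIC on GC agar with 1% isovitalex containing increasing compound concentrations. Plates inoculated with about 1×10^4 CFU (5 µL). MIC is the lowest concentration that inhibited growth, with growth confirmed by oxidase test. Run in duplicate, repeated at least three times.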

Cryptococcus neoformans [7] = assay: Growth inhibition of Cryptococcus neoformans ATCC 32264 at 250 ug/ml incubated for 48 hrs under dark condition by broth microdilution method relative to control; format: functional; conditions: ATCC 32264, 48 h, read-out: GI; method in brief: as §2
Candida albicans [8] = assay: Growth inhibition of Candida albicans ATCC 10231 at 15.62 ug/ml incubated for 48 hrs under dark condition by broth microdilution method relative to control; format: functional; conditions: ATCC 10231, 48 h, read-out: GI; method in brief: as §2
Escherichia coli = assay: Antibacterial activity against Escherichia coli ATCC 25922 after 24 hrs by resazurin dye based microdilution assay; format: functional; conditions: ATCC 25922, 24 h; method in brief: as §1
Cryptococcus neoformans [9] = assay: Growth inhibition of Cryptococcus neoformans ATCC 32264 at 62.5 ug/ml incubated for 48 hrs under dark condition by broth microdilution method relative to control; format: functional; conditions: ATCC 32264, 48 h, read-out: GI; method in brief: as §2
Candida albicans [10] = assay: Growth inhibition of Candida albicans ATCC 10231 at 125 ug/ml incubated for 48 hrs under dark condition by broth microdilution method relative to control; format: functional; conditions: ATCC 10231, 48 h, read-out: GI; method in brief: as §2
Klebsiella pneumoniae [11] = assay: Antibacterial activity against carbapenemase positive Klebsiella pneumoniae BAA 1705 after 24 hrs by resazurin dye based microdilution assay; format: functional; conditions: BAA 1705, 24 h; method in brief: as §1
U-937 = assay: Cytotoxicity against human U937 cells after 72 hrs by MTT assay; format: cell-based; conditions: u-937, 72 h
Method in brief: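 Exponentially growing U-937 at 1 × 10^5 cells/mL in RPMI-1640 with 10% FBS were exposed to 200, 50, 12.5 and 3.125 µg/mL for 72 h at 37 °C, 5% CO2. MTT for 3 h, stopped with isopropanol/SDS, formazan read at 570 nm, blank-corrected. LC50 by Probit from % viability against untreated cells. Triplicate, at least two independent experiments.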

Cryptococcus neoformans [12] = assay: Antifungal activity against Cryptococcus neoformans ATCC 32264 incubated for 48 hrs under dark condition by broth microdilution method; format: functional; conditions: ATCC 32264, 48 h
Method in brief: (§3)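 CLSI M27-A3 broth microdilution in RPMI-1640, DMSO ≤1%, compounds at 250-0.98 µg/mL final. Inoculum 1-5 × 10^3 CFU/mL. Incubated 48 h at 30 °C in a moist dark chamber, read at OD405. MIC80 and MIC50 taken from % inhibition dose-response curves (mean ± SEM, triplicate). Amphotericin B was the positive control.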

Candida albicans [13] = assay: Growth inhibition of Candida albicans ATCC 10231 at 3.4 ug/ml incubated for 48 hrs under dark condition by broth microdilution method relative to control; format: functional; conditions: ATCC 10231, 48 h, read-out: GI
Candida albicans [14] = assay: Antifungal activity against Candida albicans ATCC 10231 incubated for 48 hrs under dark condition by broth microdilution method; format: functional; conditions: ATCC 10231, 48 h; method in brief: as §3
Cryptococcus neoformans [15] = assay: Growth inhibition of Cryptococcus neoformans ATCC 32264 at 3.4 ug/ml incubated for 48 hrs under dark condition by broth microdilution method relative to control; format: functional; conditions: ATCC 32264, 48 h, read-out: GI
Cryptococcus neoformans [16] = assay: Growth inhibition of Cryptococcus neoformans ATCC 32264 at 125 ug/ml incubated for 48 hrs under dark condition by broth microdilution method relative to control; format: functional; conditions: ATCC 32264, 48 h, read-out: GI; method in brief: as §2
Trypanosoma cruzi = assay: Antitrypanosomal activity against Trypanosoma cruzi Tulahuen intracellular amastigote harboring LacZ infected in human U937 cells after 72 hrs by CPRG/Nonidet reagent based spectrophotometric method; format: functional, cell-based; conditions: U-937, 72 h
Method in brief: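 U-937 cells at 2.5 × 10^5 cells/mL in RPMI-1640 with 10% serum and 0.1 µg/mL PMA were infected with β-galactosidase-transfected Tulahuen epimastigotes at 5 parasites per cell. Infected cells were exposed to 50, 12.5, 3.125 and 0.78 µg/mL for 72 h. CPRG (100 uM) and 0.1% Nonidet P-40 were added for 3 h, read at 570 nm. EC50 by Probit. Triplicate, at least two experiments; benznidazole as reference.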

Cryptococcus neoformans [17] = assay: Growth inhibition of Cryptococcus neoformans ATCC 32264 at 7.8 ug/ml incubated for 48 hrs under dark condition by broth microdilution method relative to control; format: functional; conditions: ATCC 32264, 48 h, read-out: GI; method in brief: as §2
Staphylococcus aureus [18] = assay: Antibacterial activity against vancomycin-intermediate Staphylococcus aureus after 24 hrs by resazurin dye based microdilution assay; format: functional; method in brief: as §1
Candida albicans [19] = assay: Growth inhibition of Candida albicans ATCC 10231 at 62.5 ug/ml incubated for 48 hrs under dark condition by broth microdilution method relative to control; format: functional; conditions: ATCC 10231, 48 h, read-out: GI; method in brief: as §2
Staphylococcus aureus [20] = assay: Antibacterial activity against methicillin-resistant Staphylococcus aureus ATCC 43300 after 24 hrs by resazurin dye based microdilution assay; format: functional; conditions: ATCC 43300, 24 h
Method in brief: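 Broth microdilution in Mueller Hinton broth, inoculum 5 × 10^5 – 8 × 10^5. Compound stocks diluted in MHB with 5% DMSO and 0.1% Tween 80. Incubation 24 h at 35-37 °C. MIC is the lowest concentration with visible growth inhibition and/or by resazurin (1 mg/mL) read-out. Gentamicin as control. Run in duplicate, replicated at least three times.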

Plasmodium falciparum = assay: Antiplasmodial activity against chloroquine-sensitive Plasmodium falciparum 3D7 assessed as reduction in parasitic LDH activity after 48 hrs by Malstat reagent based […] method; format: functional; conditions: 3D7, 48 h
Method in brief: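 Unsynchronized P. falciparum 3D7 at 0.5% parasitemia and 1% hematocrit in RPMI with 3% Albumax II. Exposed to 100, 25, 6.25 and 1.56 µg/mL for 48 h at 37 °C under 90% N2/5% CO2/5% O2. After three freeze-thaw cycles, LDH measured with Malstat and NBT/PES, 1 h in the dark, read at 650 nm. IC50 by Probit; triplicate, ≥2 experiments.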

Cryptococcus neoformans [21] = assay: Growth inhibition of Cryptococcus neoformans ATCC 32264 at 31.25 ug/ml incubated for 48 hrs under dark condition by broth microdilution method relative to control; format: functional; conditions: ATCC 32264, 48 h, read-out: GI; method in brief: as §2

SMILES | inhibition of growth at 15.62 µg/mL (Cryptococcus neoformans [4]) [%] | inhibition of growth at 250 µg/mL (Cryptococcus neoformans [7]) [%] | inhibition of growth at 62.5 µg/mL (Cryptococcus neoformans [9]) [%] | LC50 (U-937) [µg/mL] | inhibition of growth at 3.4 µg/mL (Cryptococcus neoformans [15]) [%] | inhibition of growth at 125 µg/mL (Cryptococcus neoformans [16]) [%] | EC50 (Trypanosoma cruzi) [µg/mL] | inhibition of growth at 7.8 µg/mL (Cryptococcus neoformans [17]) [%] | EC50 (Plasmodium falciparum) [µg/mL] | inhibition of growth at 31.25 µg/mL (Cryptococcus neoformans [21]) [%] | other results
COc1cc(C2=NN(C(C)=O)C(c3cccc(Nc4ccnc5cc(Cl)ccc45)c3)C2)cc(OC)c1OC (stereo unspecified) | 9.86 | 53.1 | 13.3 | 5.1 (≈ 9.6 µM) | 4.02 | 23.1 | 4.08 (≈ 7.68 µM) | 5.61 | 22.9 (≈ 43.2 µM) | 10.2 | MIC (Klebsiella pneumoniae [1]): > 1000 µg/mL; EC50 (Leishmania panamensis): 1.96 µg/mL (≈ 3.69 µM); inhibition of growth at 7.8 µg/mL (Candida albicans [2]): 1.46%; MIC (Staphylococcus aureus [3]): > 1000 µg/mL; inhibition of growth at 250 µg/mL (Candida albicans [5]): 53.8%; MIC (Pseudomonas aeruginosa): > 1000 µg/mL; inhibition of growth at 31.25 µg/mL (Candida albicans [6]): 8.42%; MIC (Neisseria gonorrhoeae): 31.2 µg/mL (≈ 58.8 µM); inhibition of growth at 15.62 µg/mL (Candida albicans [8]): 6.96%; MIC (Escherichia coli): > 1000 µg/mL; inhibition of growth at 125 µg/mL (Candida albicans [10]): 37.3%; MIC (Klebsiella pneumoniae [11]): > 1000 µg/mL; MIC50 (Cryptococcus neoformans [12]): 250 µg/mL (≈ 471 µM); MIC80 (Cryptococcus neoformans [12]): ≥ 250 µg/mL; inhibition of growth at 3.4 µg/mL (Candida albicans [13]): 0%; MIC50 (Candida albicans [14]): 250 µg/mL (≈ 471 µM); MIC80 (Candida albicans [14]): ≥ 250 µg/mL; MIC (Staphylococcus aureus [18]): > 1000 µg/mL; inhibition of growth at 62.5 µg/mL (Candida albicans [19]): 12.8%; MIC (Staphylococcus aureus [20]): > 1000 µg/mL
CCN(CC)CCCC(C)Nc1ccnc2cc(Cl)ccc12.O=P(O)(O)O.O=P(O)(O)O (stereo unspecified) [CHLOROQUINE PHOSPHATE] | – | – | – | – | – | – | – | – | 18.9 | – | –
C[C@@H]1[C@H](O)[C@@H](C)/C=C/C=C/C=C/C=C/C=C/C=C/C=C/[C@H](O[C@@H]2O[C@H](C)[C@@H](O)[C@H](N)[C@@H]2O)C[C@@H]2O[C@](O)(C[C@@H](O)C[C@@H](O)[C@H](O)CC[C@@H](O)C[C@@H](O)CC(=O)O[C@H]1C)C[C@H](O)[C@H]2C(=O)O [AMPHOTERICIN B] | 100 | 100 | 100 | 36 (≈ 39 µM) | 100 | 100 | – | 100 | – | 100 | –
O=C(Cn1ccnc1[N+](=O)[O-])NCc1ccccc1 [BENZNIDAZOLE] | – | – | – | 180 (≈ 692 µM) | – | – | 10.7 (≈ 41.1 µM) | – | – | – | –
